T1: 1D-myo-inositol 2-acetamido-2-deoxy-alpha-D-glucopyranoside deacetylase (Mycobacterium tuberculosis) (UniProt P9WJN3)
T1 sequence (whole entry): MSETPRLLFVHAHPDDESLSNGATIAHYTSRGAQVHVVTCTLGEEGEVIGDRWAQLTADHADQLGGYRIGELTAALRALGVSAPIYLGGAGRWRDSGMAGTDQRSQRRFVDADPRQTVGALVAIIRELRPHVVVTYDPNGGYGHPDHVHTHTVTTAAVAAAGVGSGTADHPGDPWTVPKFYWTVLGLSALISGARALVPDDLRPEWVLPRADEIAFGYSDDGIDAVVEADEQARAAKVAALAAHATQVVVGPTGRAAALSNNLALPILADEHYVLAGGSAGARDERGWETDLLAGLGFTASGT

T2: 1D-myo-inositol 2-acetamido-2-deoxy-alpha-D-glucopyranoside deacetylase (Mycobacterium tuberculosis, UniProt P9WJN3)
T2 sequence (P9WJN3 whole entry): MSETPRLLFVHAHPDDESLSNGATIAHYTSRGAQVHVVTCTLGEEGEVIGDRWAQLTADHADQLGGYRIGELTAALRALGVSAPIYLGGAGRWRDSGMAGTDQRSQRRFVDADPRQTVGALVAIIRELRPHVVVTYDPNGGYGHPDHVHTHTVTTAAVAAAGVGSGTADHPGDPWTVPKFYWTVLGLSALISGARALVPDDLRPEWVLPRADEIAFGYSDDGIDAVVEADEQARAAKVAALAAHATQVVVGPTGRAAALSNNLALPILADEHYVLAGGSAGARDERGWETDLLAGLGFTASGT


Key:
[1] = test system: Mycolicibacterium smegmatis; experiment: Inhibition of Mycobacterium smegmatis Mca at 250 uM after 10 mins by HPLC analysis
How it was run: (§1)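 Native Mca purified from M. smegmatis by (NH4)2SO4 cut (15–50%), DEAE, hydroxyapatite and size-exclusion HPLC. 8.0 nmol of the bimane substrate MSmB and 8.0 nmol inhibitor (250 µM each) in Na-Hepes pH 7.5 with NaCl, 40 µl final volume, run 10 min at 37 °C. Stopped with acetonitrile/TFA and 60 °C for 10 min. Product read by C-18 HPLC with fluorescence detection (ex 396/em 482 nm).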

[2] = biological target: T1, 1D-myo-inositol 2-acetamido-2-deoxy-alpha-D-glucopyranoside deacetylase (Mycobacterium tuberculosis); experiment: Inhibition of Mycobacterium tuberculosis MshB expressed in Escherichia coli BL21 at 500 uM after 10 mins by HPLC analysis
How it was run: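 Recombinant MshB (E. coli BL21(DE3) pLysS, purified) assayed with GlcNAc-Ins and inhibitor, each at 500 μM, in 40 μl with 1.0 μmol Na-Hepes pH 7.5, 1.0 μmol NaCl, 3.26 μg MshB; 10 min at 37 °C; stopped with acetonitrile/TFA, 60 °C 10 min; GlcN-Ins measured by C-18 hplc as AccQ-Fluor derivative; percent inhibition.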

[3] = biological target: T1, 1D-myo-inositol 2-acetamido-2-deoxy-alpha-D-glucopyranoside deacetylase (Mycobacterium tuberculosis); experiment: Activity at Mycobacterium tuberculosis MshB expressed in Escherichia coli BL21 at 250 uM assessed per mg of protein by HPLC analysis
How it was run: (§2)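 Recombinant MshB from E. coli BL21(DE3) pLysS (IPTG 0.4 mM, 18 °C) purified by DEAE, Zn-IMAC and gel filtration. Substrates (GlcNAc glycosides, 250 μM for single-point comparison) incubated with 8.15 μg MshB, 1 μmol NaCl, 1 μmol Hepes pH 7.5 in 40 μl, 10 min, 37 °C; product quantified by C-18 hplc (UV for phenyl aglycons, dansylated for cyclohexyl) against complete-cleavage calibration curves.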

[4] = biological target: T1, 1D-myo-inositol 2-acetamido-2-deoxy-alpha-D-glucopyranoside deacetylase (Mycobacterium tuberculosis); experiment: Ratio of Kcat to Km for Mycobacterium tuberculosis MshB
How it was run: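 GlcNAc-Ins varied 50–2000 μM with 3.26 μg purified recombinant MshB, 1.0 μmol Na-Hepes pH 7.5, 1.0 μmol NaCl in 40 μl, 10 min at 37 °C; GlcN-Ins quantified by hplc as AccQ-Fluor derivative.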

[5] = biological target: T2, 1D-myo-inositol 2-acetamido-2-deoxy-alpha-D-glucopyranoside deacetylase; experiment: Inhibition of Mycobacterium tuberculosis MshB expressed in Escherichia coli BL21 after 10 mins by HPLC analysis
[6] = test system: Mycolicibacterium smegmatis; experiment: Activity at Mycobacterium smegmatis Mca by HPLC analysis; how it was run: as §1
[7] = substrate: CC(=O)N[C@@H]1[C@@H](O)[C@H](O)[C@@H](CO)O[C@@H]1Sc1ccccc1; experiment: (§3) Activity at Mycobacterium tuberculosis MshB expressed in Escherichia coli BL21 by HPLC analysis; how it was run: as §2
[8] = substrate: CC(=O)N[C@H]1[C@@H](O[C@@H]2[C@H](O)[C@H](O)[C@@H](O)[C@H](O)[C@H]2O)O[C@H](CO)[C@@H](O)[C@@H]1O; experiment: as §3; how it was run: as §2
[9] = substrate: CC(=O)N[C@@H]1[C@@H](O)[C@H](O)[C@@H](CO)O[C@@H]1Sc1ccccc1; experiment: (§4) Activity at Mycobacterium tuberculosis MshB expressed in Escherichia coli BL21 assessed per mg of protein by HPLC analysis; how it was run: as §2
[10] = substrate: CC(=O)N[C@H]1[C@@H](O[C@@H]2[C@H](O)[C@H](O)[C@@H](O)[C@H](O)[C@H]2O)O[C@H](CO)[C@@H](O)[C@@H]1O; experiment: as §4; how it was run: as §2

| Molecule | inhibition [1] | inhibition [2] | further results |
| --- | --- | --- | --- |
| CC(=N)N[C@@H]1[C@@H](O)[C@H](O)[C@@H](CO)O[C@@H]1SC1CCCCC1 | 6.8% | 0% | – |
| CC(=O)N[C@H]1[C@@H](O[C@@H]2[C@H](O)[C@H](O)[C@@H](O)[C@H](O)[C@H]2O)O[C@H](CO)[C@@H](O)[C@@H]1O | – | – | Activity [3]: 106 nmol/min/mg; Ratio [4]: 690 M⁻¹ s⁻¹ |
| CC1=C(CCCC(=O)N[C@@H]2[C@@H](O)[C@H](O)[C@@H](CO)O[C@@H]2Sc2ccccc2)C(=O)c2c(O)cccc2C1=O | 37.8% | 81.6% | – |
| OC[C@H]1O[C@H](OC2CCCCC2)[C@H](CC2CO2)[C@@H](O)[C@@H]1O (stereo partly drawn) | 19.4% | 19.7% | – |
| C=CC[C@H]1[C@H](OC2CCCCC2)O[C@H](CO)[C@@H](O)[C@@H]1O | 9.3% | 0% | – |
| CC(=O)N[C@@H]1[C@@H](O)[C@H](O)[C@@H](CO)O[C@H]1SCc1ccccc1 | 0% | 13.3% | – |
| CS(=O)(=O)N[C@@H]1[C@@H](O)[C@H](O)[C@@H](CO)O[C@@H]1SC1CCCCC1 | 0% | 0% | – |
| CC1=C(CCC(=O)N[C@@H]2[C@@H](O)[C@H](O)[C@@H](CO)O[C@@H]2Sc2ccccc2)C(=O)c2c(O)cccc2C1=O | 28.8% | 57.4% | Ki [5]: 167 µM |
| CO[C@H]1OCC(S[C@H]2O[C@H](CO)[C@@H](O)[C@H](O)[C@H]2NC(C)=O)C[C@H]1O (stereo partly drawn) | 27% | 0% | – |
| N[C@@H]1[C@@H](O)[C@H](O)[C@@H](CO)O[C@@H]1Sc1ccccc1 | 17% | 6.1% | – |
| CC(=O)C[C@H]1[C@@H](OC2CCCCC2)O[C@H](CO)[C@@H](O)[C@@H]1O | 17.2% | 6.7% | – |
| CC(=O)N[C@@H]1[C@@H](O)[C@H](O)[C@@H](CO)O[C@@H]1Sc1ccc([N+](=O)[O-])cc1[N+](=O)[O-] | 0% | 29.4% | – |
| OC[C@H]1O[C@H](OC2CCCCC2)[C@@H]2CC(O)CO[C@H]2[C@@H]1O (stereo partly drawn) | 35% | 6.6% | – |
| CC(=O)N[C@@H]1[C@@H](O)[C@H](O)[C@@H](CO)O[C@H]1Sc1ccccc1 | 0% | 15.1% | – |
| CC(=O)N[C@@H]1[C@@H](O)[C@H](O)[C@@H](CO)O[C@@H]1SC1CCCCC1 | – | – | Activity [3]: 6.11 nmol/min/mg |
| O=C(Nc1ccccc1)N[C@@H]1[C@@H](O)[C@H](O)[C@@H](CO)O[C@@H]1SC1CCCCC1 | 15% | 17% | – |
| CC1=C(CCCCC(=O)N[C@@H]2[C@@H](O)[C@H](O)[C@@H](CO)O[C@@H]2Sc2ccccc2)C(=O)c2c(O)cccc2C1=O | 23.2% | 81.4% | Ki [5]: 94 µM |
| CC(=O)N[C@@H]1[C@@H](O)[C@H](O)[C@@H](CO)O[C@@H]1Sc1ccccc1 | – | – | Activity [3]: 27 nmol/min/mg; Ratio [4]: 69.4 M⁻¹ s⁻¹ |
| CC(=O)N[C@@H](CSSc1ccc2cc(O)ccc2c1)C(=O)NC1[C@@H](OC2[C@H](O)[C@H](O)C(O)[C@@H](O)[C@H]2O)O[C@H](CO)[C@@H](O)[C@@H]1O (stereo partly drawn) | – | – | Km [6]: 328 µM |
| C=CC[C@H]1[C@@H](OC2CCCCC2)O[C@H](CO)[C@@H](O)[C@@H]1O | 73.8% | 0% | – |
| O=C(CCl)N[C@@H]1[C@@H](O)[C@H](O)[C@@H](CO)O[C@@H]1SC1CCCCC1 | 0% | 14.9% | – |
| CC(O)C[C@H]1[C@@H](OC2CCCCC2)O[C@H](CO)[C@@H](O)[C@@H]1O (stereo partly drawn) | 20.5% | 11.4% | – |
| CC(=O)N[C@H]1[C@@H](OC2CCCCC2)O[C@H](CO)[C@@H](O)[C@@H]1O | – | – | Activity [3]: 6.07 nmol/min/mg |
| CCC[C@H]1[C@@H](OC2CCCCC2)O[C@H](CO)[C@@H](O)[C@@H]1O | 22% | 0% | – |
| N[C@@H]1[C@@H](O)[C@H](O)[C@@H](CO)O[C@@H]1SC1CCCCC1 | 0% | 16.4% | – |
| CC1=C(CCCCCC(=O)N[C@@H]2[C@@H](O)[C@H](O)[C@@H](CO)O[C@@H]2Sc2ccccc2)C(=O)c2c(O)cccc2C1=O | 44.5% | 94.8% | Ki [5]: 16.8 µM |
| 1D-myo-inositol 2-acetamido-2-deoxy-alpha-D-glucopyranoside deacetylase (Mycobacterium tuberculosis), P9WJN3 (protein) MSETPRLLFVHAHPDDESLSNGATIAHYTSRGAQVHVVTCTLGEEGEVIGDRWAQLTADHADQLGGYRIGELTAALRALGVSAPIYLGGAGRWRDSGMAGTDQRSQRRFVDADPRQTVGALVAIIRELRPHVVVTYDPNGGYGHPDHVHTHTVTTAAVAAAGVGSGTADHPGDPWTVPKFYWTVLGLSALISGARALVPDDLRPEWVLPRADEIAFGYSDDGIDAVVEADEQARAAKVAALAAHATQVVVGPTGRAAALSNNLALPILADEHYVLAGGSAGARDERGWETDLLAGLGFTASGT | – | – | Km [7]: 1700 µM; kcat [7]: 0.12 s⁻¹; Km [8]: 348 µM; kcat [8]: 0.24 s⁻¹; Vmax [9]: 214 nmol/min/mg; Vmax [10]: 437 nmol/min/mg |
